Source: PubChem BioAssay
MC4R antagonist: antagonists of human melanocortin 4 receptor (MC4R) | hit rate 0.48% among 360,000 | MC4R-expressing cells, MTII-stimulated cAMP, LANCE TR-FRET | P32245 | inhibition, % at 6.5 µM;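 active = inhibition above its plate's cutoff, the mean of tested wells on that plate plus 3 SD, cut at about 29% in these data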
Target sequence (P32245 whole entry, looked up): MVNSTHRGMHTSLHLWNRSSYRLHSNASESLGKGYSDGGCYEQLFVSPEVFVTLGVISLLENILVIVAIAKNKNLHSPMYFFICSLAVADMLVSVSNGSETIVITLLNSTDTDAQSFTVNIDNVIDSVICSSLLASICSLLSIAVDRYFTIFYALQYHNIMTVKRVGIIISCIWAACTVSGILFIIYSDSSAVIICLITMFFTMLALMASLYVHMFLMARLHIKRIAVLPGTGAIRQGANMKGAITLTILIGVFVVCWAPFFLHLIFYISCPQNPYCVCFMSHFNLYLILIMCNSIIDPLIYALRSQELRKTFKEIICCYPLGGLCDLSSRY
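Assay system: human MC4R-expressing U2OS cells; reagent: Melanotan II stimulation of cells; dosing: 6.5 µM single dose; timing: compound 30 min, challenge 1 h, detection 1 h; signal: TR-FRET cAMP assay; replicates: one well per compound, no replicates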
m5-HT2A agonist: agonists of mouse serotonin 5-HT2A receptor (HTR2A) | CHO-K1 mHTR2A beta-arrestin complementation, luminescence; percent of 30 µM serotonin response | activation, % at 7.6 µM | hit rate 0.66% among 360,000 | AID 624169;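 active = activation above a run cutoff, the mean activation of all tested compounds plus 3 SD, cut at about 14% in these data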
Lipid droplet: modulators of hepatic lipid droplet formation; hit rate 0.4% among 240,000; AML12 mouse hepatocytes, oleate lipid droplets, BODIPY imaging; inhibition, % at 6.5 µM;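 active = lipid droplet intensity inhibited by at least 50%, with more than 500 cells counted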
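Technique: fluorescence imaging, 20x objective, two fields per well / Assay system: AML12 hepatocytes (mouse) / Measure: % inhibition of lipid droplet signal / Doses: 6.5 µM single-point dosing / Incubation: overnight exposure / Reagent: 100 µM oleic acid challenge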
PREPL inh: inhibits the human prolyl oligopeptidase-like enzyme; hit rate 0.68% among 320,000; Q4J6C6; inhibition, % at 5.96 µM; recombinant PREPL, fluorescence polarization activity-based probe; in the data active = inhibition above about 43%
MC4R ag barr: activates human MC4R beta-arrestin recruitment; P32245; U2OS MC4R beta-arrestin complementation, luminescence; percent of melanotan II response, DMSO zero; activation, % at 8.9 µM; hit rate 0.98% among 360,000; AID 540308;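 active = activation above a per-plate cutoff, the mean activation of sample wells on that plate plus 3 SD, cut at about 8% in these data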
NTR1 agonist: agonists of human neurotensin receptor NTR1; P30989; NTR1-U2OS beta-arrestin-GFP spot imaging, agonist mode; activation, % at 20 µM; hit rate 0.17% among 330,000; AID 493036;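 active = activation at or above 40% of the spot to cytoplasm intensity ratio, with at least 20 cells analyzed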
Target sequence (P30989 whole entry, looked up): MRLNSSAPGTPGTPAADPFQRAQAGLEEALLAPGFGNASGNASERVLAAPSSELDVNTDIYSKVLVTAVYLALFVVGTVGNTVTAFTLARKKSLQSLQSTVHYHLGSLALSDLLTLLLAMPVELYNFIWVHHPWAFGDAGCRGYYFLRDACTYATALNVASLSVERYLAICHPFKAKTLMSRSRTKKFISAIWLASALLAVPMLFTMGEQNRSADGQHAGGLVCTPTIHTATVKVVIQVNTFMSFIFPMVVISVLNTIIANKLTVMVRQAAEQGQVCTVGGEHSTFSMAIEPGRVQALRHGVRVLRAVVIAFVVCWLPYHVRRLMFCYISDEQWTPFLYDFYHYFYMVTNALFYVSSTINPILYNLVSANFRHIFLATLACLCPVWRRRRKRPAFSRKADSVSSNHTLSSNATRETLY
MOR ag counter: OPRM1 agonism in mouse HTR2A counterscreen; shares compounds with m5-HT2A agonist; U2OS OPRM1 beta-arrestin PathHunter, luminescence; DMSO 0%, DAMGO 9.3 µM 100%; activation, % at 9.3 µM; hit rate 5.3% among 2,300;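 active = mean activation above the mean of DMSO-only wells plus 3 SD, cut at about 0.5% in these data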
m5-HT2A ag conf: mouse HTR2A agonism confirmed. shares compounds with m5-HT2A agonist. CHO-K1 PathHunter beta-arrestin recruitment, luminescence; DMSO 0%, 30 µM serotonin 100%. activation, % at 7.6 µM. hit rate 19% among 2,300;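 active = mean activation across triplicates above the hit threshold derived in the original primary screen, cut at about 15% in these data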
Large screens that a line does not name were inactive (follow-up assays come after a bar, where shown). Only some compounds are listed: those with a hit (about 2.7% of all), similar ones and a draw of the others.

COc1cccc(-c2cnc3c(NC(C)=O)cc(-c4cccc(C(=O)NCCO)c4)cn23)c1	none (no result: Lipid droplet, PREPL inh, NTR1 agonist)
CCOC(=O)c1cnc2ccc(OCC)cc2c1NCc1cccnc1	none
N/C(CN1CCCCC1)=N\S(=O)(=O)c1cc(Cl)cc(Cl)c1	none
CN(CCOc1ccc(Cl)cc1)C(=O)c1cccc(S(=O)(=O)N2CCN(c3ccc(F)cc3)CC2)c1	none (no result: Lipid droplet, PREPL inh, NTR1 agonist)
CCCCN(CCCC)Cc1cc(=O)oc2cc(OC)c(Cl)cc12	none (no result: MC4R antagonist, Lipid droplet, PREPL inh, MC4R ag barr, NTR1 agonist)
CC(=O)c1cccc(Oc2ncccn2)c1	none (no result: Lipid droplet)
CCCc1cc(=O)oc2cc(OCC(=O)NCCN3CCOCC3)c(Cl)cc12	none (no result: Lipid droplet, PREPL inh, NTR1 agonist)
COc1cccc(C(=O)Nc2nnc(C(C)C)s2)c1	m5-HT2A agonist 22 | MOR ag counter inactive | m5-HT2A ag conf inactive
CC(C)(C)n1nnnc1C(C1CC1)N1CCN(C/C=C/c2ccccc2)CC1 (stereo unspecified)	m5-HT2A agonist 20 (no result: MC4R antagonist, Lipid droplet, PREPL inh, MC4R ag barr, NTR1 agonist) | MOR ag counter inactive | m5-HT2A ag conf 35
CCCS(=O)(=O)NC(=O)C1(C)CCCN(C(=O)c2cccc3ccccc23)C1 (stereo unspecified)	none (no result: Lipid droplet, PREPL inh, NTR1 agonist)
CCn1c(SCc2ccccc2F)nnc1-c1ccncc1	none
COc1ccccc1C(=O)NC(=O)COC(=O)c1ccc([N+](=O)[O-])cc1	m5-HT2A agonist 18 (no result: Lipid droplet) | MOR ag counter inactive | m5-HT2A ag conf inactive
NS(=O)(=O)c1ccc(NC(=O)COC(=O)C2CC(=O)N(Cc3ccccc3)C2)cc1 (stereo unspecified)	m5-HT2A agonist 16 | MOR ag counter inactive | m5-HT2A ag conf inactive
CCOC(=O)N1CCN(Cc2nnc(-c3ccccc3C)o2)CC1	none (no result: Lipid droplet)
CC(=O)N1CCN(c2ncnc3sc(-c4ccccc4)cc23)CC1	none
CCc1c(C)nc2cc(-c3ccc(OC)c(OC)c3)nn2c1N1CCC(C)CC1	none (no result: Lipid droplet)
CC(C)(C)c1csc(Sc2ccc([N+](=O)[O-])cn2)n1	m5-HT2A agonist 18 | MOR ag counter 0.7 | m5-HT2A ag conf inactive
Cc1ccc(NC(=O)CCN2C(=O)c3ccccc3C2=O)cc1	m5-HT2A agonist 23 | MOR ag counter inactive | m5-HT2A ag conf inactive
O=S(=O)(c1ccc(OCC(O)CN2CCN(c3ccccc3)CC2)cc1)N1CCOCC1 (stereo unspecified)	m5-HT2A agonist 18 | MOR ag counter inactive | m5-HT2A ag conf 83
CCCOc1ccc(OCCOCCN2CCc3ccccc3C2)cc1	none (no result: Lipid droplet)
Cc1ccccc1CN1CCN(C(=O)c2ccco2)CC1	m5-HT2A agonist 25.3 | MOR ag counter inactive | m5-HT2A ag conf 85.0
CCCn1nc(C(=O)Nc2ccc3nc(N4CCOCC4)sc3c2)ccc1=O	m5-HT2A agonist 21 (no result: Lipid droplet, PREPL inh) | MOR ag counter inactive | m5-HT2A ag conf inactive
CN1CCN(S(=O)(=O)c2cccc(C(=O)Nc3sccc3C(N)=O)c2)CC1	none (no result: Lipid droplet)
O=C(Nc1ccc(N=Nc2ccccc2)cc1)c1ccc(Cl)cc1Cl	none (no result: Lipid droplet)
COc1ccc(CN2CCN(C(=O)c3ccco3)CC2)cc1OC	m5-HT2A agonist 32 | MOR ag counter inactive | m5-HT2A ag conf 82
Cc1cc(C)nc(SCC(=O)Nc2ccc(S(=O)(=O)Nc3ncccn3)cc2)n1	m5-HT2A agonist 19 | MOR ag counter inactive | m5-HT2A ag conf inactive
CC1(C)N=C(N)N=C(N)N1c1cc(Cl)ccc1Cl	m5-HT2A agonist 22.5 (no result: Lipid droplet, PREPL inh, NTR1 agonist) | MOR ag counter inactive | m5-HT2A ag conf inactive
O=S(=O)(c1ccc(SCc2ccccc2F)nc1)N1CCCC1	none (no result: Lipid droplet)
Cc1cc(C)c(OCC(=O)OCC(=O)N2CCN(C(=O)c3ccco3)CC2)c(C)c1	m5-HT2A agonist 18.8 (no result: Lipid droplet) | MOR ag counter inactive | m5-HT2A ag conf inactive
COCCN=c1scc(-c2ccco2)n1/N=C/c1ccc(O)c(O)c1O	m5-HT2A agonist 28 | MOR ag counter inactive | m5-HT2A ag conf 72
O=C(Nc1ccc(F)cc1F)Nc1ccccc1C(=O)NCCN1CCNC1=O	m5-HT2A agonist 40 | MOR ag counter inactive | m5-HT2A ag conf inactive
O=C(COC(=O)c1ccccc1NCCO)Nc1ccc(S(=O)(=O)NC2=NCCCCC2)cc1	m5-HT2A agonist 22 (no result: Lipid droplet, PREPL inh, NTR1 agonist) | MOR ag counter inactive | m5-HT2A ag conf inactive
O=C(C[C@H]1C[C@H](C(=O)N2CCOCC2)[C@@]2(CCC3CCCC3)c3[nH]c4cc(-c5ccco5)ccc4c3CCN2C1=O)NCCN1CCOCC1	none (no result: Lipid droplet, PREPL inh)
CN(C(=O)COC(=O)CNC(=O)c1ccc2ccccc2c1)c1c(N)n(Cc2ccccc2)c(=O)[nH]c1=O	none
COC12CC(=O)C(C(C)=O)=C(O)C1(C)c1c(O)c(C)c(O)c(C(C)=O)c1O2 (stereo unspecified)	none (no result: Lipid droplet, PREPL inh, NTR1 agonist)
O=[N+]([O-])c1ccc(OCC(O)CN2CCN(c3ccccc3F)CC2)cc1 (stereo unspecified)	m5-HT2A agonist 20 | MOR ag counter inactive | m5-HT2A ag conf 46
O=C(Cc1ccccc1)NCC(=O)N/N=C/c1ccc([N+](=O)[O-])s1	m5-HT2A agonist 18.5 | MOR ag counter inactive | m5-HT2A ag conf inactive
N#Cc1ccccc1Cn1c(=O)n(CCCC(=O)NCc2ccc3c(c2)OCO3)c(=O)c2ccccc21	m5-HT2A agonist 15 | MOR ag counter inactive | m5-HT2A ag conf inactive
CCCc1cc(CCC)n2nc(N)nc2n1	m5-HT2A agonist 15.2 (no result: Lipid droplet, PREPL inh, NTR1 agonist) | MOR ag counter inactive | m5-HT2A ag conf inactive
COc1ccc(C2/C=C\CN(C(=O)C3CCCC3)CC(=O)N2Cc2ccc(F)cc2)cc1 (stereo unspecified)	m5-HT2A agonist 24 | MOR ag counter inactive | m5-HT2A ag conf 62
O=C(COc1ccccc1Cl)NCC(c1cccs1)N1CCOCC1 (stereo unspecified)	none (no result: Lipid droplet)
CCCCc1cc(=O)oc2cc(OC(C)C(=O)NCc3ccccn3)c(Cl)cc12 (stereo unspecified)	m5-HT2A agonist 17.1 | MOR ag counter inactive | m5-HT2A ag conf inactive
Cc1cc(C(=O)COC(=O)COc2ccc(C#N)cc2)c(C)n1C1CC1	none (no result: Lipid droplet)
COc1ccc(CN2CCN(C(=O)c3ccco3)CC2)cc1OCc1ccccc1	m5-HT2A agonist 19 (no result: Lipid droplet) | MOR ag counter inactive | m5-HT2A ag conf 74
O=C(COC(=O)c1cc(-c2ccc(Cl)s2)nc2ccccc12)NCc1ccco1	none
N#C/C(N=Nc1ccccc1O)=N\Nc1ccccc1O	none (no result: Lipid droplet)
CCOC(=O)c1c(C)n(-c2ccc(C)cc2)c2ccc(OCC(O)CNCCCO)cc12 (stereo unspecified)	none
O=C1CN(C(=O)COC(=O)c2cc(Cl)ccc2[N+](=O)[O-])c2ccccc2N1	none (no result: Lipid droplet, PREPL inh, NTR1 agonist)
Cc1ccc(SC[C@H](CC(C)C)N2CCN(CCc3ccccc3)CCC2=O)cc1	none (no result: PREPL inh)
Cc1ccc(F)cc1-c1nc(NCC2CC2)nc2ccsc12	m5-HT2A agonist 16 (no result: Lipid droplet, PREPL inh, NTR1 agonist) | MOR ag counter inactive | m5-HT2A ag conf inactive
N#Cc1ccc(CN2CCN(C(=O)CNS(=O)(=O)c3ccc4c(c3)OCCCO4)CC2)cc1	m5-HT2A agonist 15.2 (no result: Lipid droplet) | MOR ag counter inactive | m5-HT2A ag conf inactive
CCC1(c2ccc(F)cc2)NC(=O)N(CC(=O)NC2CCCCCC2)C1=O (stereo unspecified)	none (no result: Lipid droplet)
